This is an account of results in ChEMBL document CHEMBL1154340, “Biphenyls from Berberis koreana” (J Nat Prod, 2009).

The test system of data set [1] is SK-MEL-2. The experiment in a line: Cytotoxicity against human SK-MEL-2 cells by SRB assay. Format: functional, cell-based.
For data set [2], the system named is A549. Put plainly: Cytotoxicity against human A549 cells by SRB assay. Format: functional, cell-based.
The subject of data set [3] is HCT-15. The experiment in a line: Cytotoxicity against human HCT15 cells by SRB assay. Format: functional, cell-based.
Data set [4] can be described thus: Cytotoxicity against mouse BV2 cells by MTT assay. Format: cell-based. To be noted: bv-2. The procedure, abridged: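 Viability of the same cultures determined by MTT (3-[4,5-dimethylthiazol-2-yl]-2,5-diphenyltetrazolium bromide) assay.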
(Tetrazolium assays rely on reduction of a dye to a coloured formazan, in cell work by metabolically active cells.)

In data set [5] the test system is SK-OV-3. The experiment in a line: Cytotoxicity against human SKOV3 cells by SRB assay. Format: functional, cell-based. A general note: The SRB assay estimates cell density from bound dye.
In data set [6] the test system is BV-2. Put plainly: Antiinflammatory activity in mouse BV2 cells assessed as effect on LPS-stimulated nitrite accumulation after 24 hrs by Griess reagent method. Format: functional, cell-based. The settings on record: BV-2, 24 h. The procedure, abridged: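 Nitrite, the stable NO oxidation product, measured in culture supernatant by Griess reaction: 50 µL supernatant mixed with equal volume of reagent (1% sulfanilamide, 0.1% N-1-naphthylethylenediamine dihydrochloride in 5% phosphoric acid). Absorbance at 540 nm read after 10 min. Sodium nitrite standard used for quantitation. L-NMMA served as positive control. IC50 values reported.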
A general note: Griess reagent forms a coloured azo dye with nitrite.

One may read the IC50 as the concentration needed to halve the response being measured. Consider `COc1cc(-c2ccccc2)cc(Oc2c(OC)cc([C@@H](O)[C@H](O)CO)cc2OC)c1O` [BERBEKORIN A], for which the IC50 in data set [1] amounted to 4.4 µM; in data set [2], 8.2 µM; in data set [3] it was 7 µM. Further, the Activity entry in data set [4] is “Toxic”.

On to `COc1cc(O)cc(-c2ccccc2)c1`, for which the IC50 in data set [1], in data set [2], in data set [3] and in data set [5] was > 10 µM each time.

In the case of `COc1cc(-c2ccccc2O)cc(OC)c1O`, the IC50 in data set [1], in data set [2], in data set [3] and in data set [5] was > 10 µM throughout.

As to `COc1cc(-c2ccccc2O)cc(OC)c1OC`, the IC50 in data set [1] is > 10 µM; in data set [2], > 10 µM; in data set [6], 50.6 µM; in data set [3], > 10 µM; in data set [5] it was > 10 µM.

As for `COc1cc(-c2ccccc2)cc(OC)c1O` [AUCUPARIN], the IC50 in data set [1], in data set [2], in data set [3] and in data set [5] was > 10 µM throughout.

On to `COc1cc(OC)cc(-c2ccccc2O)c1`, for which the IC50 in data set [1] was > 10 µM; in data set [2], > 10 µM; in data set [6], 32.1 µM; in data set [3], > 10 µM; in data set [5] it was > 10 µM.

For the compound `COc1cc2c(oc3cccc(O)c32)c(OC)c1O`, the half-inhibitory concentration (IC50) in data set [1], in data set [2], in data set [3] and in data set [5] was > 10 µM in each case.

`COc1cc(-c2ccccc2)cc(OC)c1OC` [METHOXY AUCUPARIN]: the IC50 in data set [1] is > 10 µM; in data set [2], > 10 µM; in data set [6] it was 21.9 µM; in data set [3] it was > 10 µM; in data set [5], > 10 µM.

Take `COc1cc2c(oc3cc(O)ccc32)c(OC)c1O`: the IC50 in data set [1], in data set [2], in data set [3] and in data set [5] was > 10 µM in each case.

In the case of `COc1cc2c(oc3ccccc32)c(OC)c1O` [ERIOBOFURAN], the IC50 in data set [1], in data set [2], in data set [3] and in data set [5] was > 10 µM each time.

For the compound `COc1cc(-c2ccccc2)cc(O)c1O`, the IC50 in data set [1], in data set [2], in data set [3] and in data set [5] was > 10 µM each time.

`COc1cc(OC)cc(-c2ccc(O)cc2)c1`: the IC50 in data set [1], in data set [2], in data set [3] and in data set [5] was > 10 µM throughout.

As to `COc1ccc2c(oc3c(OC)c(OC)c(O)cc32)c1O`, the IC50 in data set [1] was > 10 µM; in data set [2], > 10 µM; in data set [6], 33 µM; in data set [3], > 10 µM; in data set [5] it was > 10 µM.

Take `COc1cc(OC)cc(-c2ccccc2)c1`: the half-maximal inhibitory concentration (IC50) in data set [1], in data set [2], in data set [3] and in data set [5] was > 10 µM each time.
